# Legend:
# Type in all cases: functional
# Conditions in all cases: for zone of inhibition at 100 µg/mL: read-out: DIZ
# [1] = system: Bacillus subtilis; assay: Antimicrobial activity against Bacillus subtilis at 100 ug/ml after 24 to 48 hrs by disk diffusion method
# Summary of the method: (§1)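 Disc diffusion (cup plate) screen. Organism suspensions were applied to plates and incubated at 36 °C for 24–48 h in a sufficiently humid chamber, after which the zone of inhibition was read. Compounds were dissolved in DMSO as a stock solution and serially diluted to test solutions of 25, 50, 75, 100 and 150 µg/ml.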
# [2] = system: Staphylococcus epidermidis; assay: Antimicrobial activity against Staphylococcus epidermidis at 100 ug/ml after 24 to 48 hrs by disk diffusion method; summary of the method: as §1
# [3] = system: Staphylococcus aureus; assay: Antimicrobial activity against Staphylococcus aureus at 100 ug/ml after 24 to 48 hrs by disk diffusion method; summary of the method: as §1
# [4] = system: Aspergillus niger; assay: Antimicrobial activity against Aspergillus niger at 100 ug/ml after 24 to 48 hrs by disk diffusion method; summary of the method: as §1
Compound,zone of inhibition at 100 µg/mL [1],zone of inhibition at 100 µg/mL [2],zone of inhibition at 100 µg/mL [3],zone of inhibition at 100 µg/mL [4],inhibition zone (IZ) [1],inhibition zone (IZ) [2],inhibition zone (IZ) [3],inhibition zone (IZ) [4]
CCOC(=O)C1=C(N)OC(c2c[nH]c3ccccc23)=C(C#N)[C@@]12C(=O)Nc1ccccc12,19 mm,18 mm,18 mm,23 mm,–,–,–,–
CCOC(=O)C1=C(N)OC(c2c[nH]c3ccccc23)=C(C#N)[C@@]12C(=O)c1cccc3cccc2c13,17 mm,18 mm,20 mm,27 mm,–,–,–,–
CN1C(=O)[C@]2(C(C#N)=C(N)OC(c3c[nH]c4ccccc34)=C2C#N)c2ccccc21,26 mm,28 mm,27 mm,27 mm,–,–,–,–
CCOC(=O)CN1C(=O)[C@@]2(C(C#N)=C(c3c[nH]c4ccccc34)OC(N)=C2C(=O)OCC)c2ccccc21,12 mm,10 mm,14 mm,21 mm,–,–,–,–
N#CC1=C(N)OC(c2c[nH]c3ccccc23)=C(C#N)[C@@]12C(=O)c1cccc3cccc2c13,40 mm,39 mm,38 mm,29 mm,–,–,–,–
O=C(N[C@H](CO)[C@H](O)c1ccc([N+](=O)[O-])cc1)C(Cl)Cl [CHLORAMPHENICOL],32 mm,31 mm,29 mm,25 mm,–,–,–,–
N#CC1=C(N)OC(c2c[nH]c3ccccc23)=C(C#N)[C@@]12C(=O)Nc1ccccc12,28 mm,30 mm,29 mm,28 mm,–,–,–,–
GENTAMICIN SULFATE,–,–,–,–,30 mm,28 mm,26 mm,28 mm
CCOC(=O)C1=C(N)OC(c2c(C)[nH]c3ccccc23)=C(C#N)[C@@]12C(=O)c1cccc3cccc2c13,18 mm,16 mm,20 mm,26 mm,–,–,–,–
CCCCN1C(=O)[C@@]2(C(C#N)=C(c3c[nH]c4ccccc34)OC(N)=C2C(=O)OCC)c2ccccc21,17 mm,14 mm,16 mm,27 mm,–,–,–,–
CCOC(=O)C1=C(N)OC(c2cn(C)c3ccccc23)=C(C#N)[C@@]12C(=O)c1cccc3cccc2c13,18 mm,18 mm,19 mm,22 mm,–,–,–,–
C#CCN1C(=O)[C@]2(C(C#N)=C(N)OC(c3c[nH]c4ccccc34)=C2C#N)c2ccccc21,20 mm,19 mm,18 mm,25 mm,–,–,–,–
C#CCN1C(=O)[C@@]2(C(C#N)=C(c3c[nH]c4ccccc34)OC(N)=C2C(=O)OCC)c2ccccc21,17 mm,16 mm,16 mm,25 mm,–,–,–,–
Cn1cc(C2=C(C#N)[C@@]3(C(=O)c4cccc5cccc3c45)C(C#N)=C(N)O2)c2ccccc21,36 mm,38 mm,39 mm,28 mm,–,–,–,–
Cc1[nH]c2ccccc2c1C1=C(C#N)[C@@]2(C(=O)c3cccc4cccc2c34)C(C#N)=C(N)O1,19 mm,16 mm,20 mm,26 mm,–,–,–,–
NYSTATIN,–,–,–,–,–,–,–,28 mm
CCOC(=O)CN1C(=O)[C@]2(C(C#N)=C(N)OC(c3c[nH]c4ccccc34)=C2C#N)c2ccccc21,26 mm,25 mm,24 mm,25 mm,–,–,–,–
CCOC(=O)C1=C(N)OC(c2c[nH]c3ccccc23)=C(C#N)[C@@]12C(=O)N(C)c1ccccc12,13 mm,14 mm,18 mm,23 mm,–,–,–,–
C=CCN1C(=O)[C@@]2(C(C#N)=C(c3c[nH]c4ccccc34)OC(N)=C2C(=O)OCC)c2ccccc21,14 mm,13 mm,18 mm,21 mm,–,–,–,–
CCOC(=O)C1=C(N)OC(c2c[nH]c3ccccc23)=C(C#N)[C@@]12C(=O)N(Cc1ccccc1)c1ccccc12,14 mm,15 mm,16 mm,24 mm,–,–,–,–
N#CC1=C(N)OC(c2c[nH]c3ccccc23)=C(C#N)[C@@]12C(=O)N(Cc1ccccc1)c1ccccc12,30 mm,31 mm,29 mm,24 mm,–,–,–,–

# Reference: ChEMBL document CHEMBL1177778, “One-pot multicomponent synthesis and anti-microbial evaluation of 2'-(indol-3-yl)-2-oxospiro(indoline-3,4'-pyran) derivatives” (2010)
